In data set [1] the test system is Rattus norvegicus. The data set is described as follows: Anxiolytic like activity in water-deprived Sprague-Dawley rat assessed as increase in water drinking time during punished period at 3 mg/kg, po administered 30 mins prior to testing by Vogel conflict test relative to control. Format: functional, organism-based. Summed up: (§1)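 Water-deprived male Sprague-Dawley rats (n = 6–8) drank during unpunished and punished periods, with licking suppressed by mild shock in punished periods. Compounds were given 30 min before testing. Analysis was ANOVA with Dunnett's test.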

In data set [2] the test system is Rattus norvegicus. The data set is described as follows: Anxiolytic like activity in water-deprived Sprague-Dawley rat assessed as increase in water drinking time during punished period at 30 mg/kg, po administered 30 prior to testing by Vogel conflict test relative to vehicle control. Format: functional. Summed up: as §1
A short description of data set [3]: Clearance in femoral artery/vein cannulated Sprague-Dawley rat at 1 mg/kg, iv administered […] as single dose by LC-MS/MS analysis. Format: ADME, organism-based. To be noted: in vivo. The method in brief: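 Male Sprague-Dawley rats (n = 3 per time point) were dosed 1 mg/kg i.v. or 10 mg/kg i.p. Plasma concentrations were measured at set time points. Clearance, Vdss and T½ came from the i.v. arm, and AUC, Cmax and Tmax from the i.p. arm.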

In data set [4] the target is T1, GABA-A receptor; alpha-2/beta-3/gamma-2 (Homo sapiens, UniProt P18507+P28472+P47869).
T1 sequence (P18507 whole entry): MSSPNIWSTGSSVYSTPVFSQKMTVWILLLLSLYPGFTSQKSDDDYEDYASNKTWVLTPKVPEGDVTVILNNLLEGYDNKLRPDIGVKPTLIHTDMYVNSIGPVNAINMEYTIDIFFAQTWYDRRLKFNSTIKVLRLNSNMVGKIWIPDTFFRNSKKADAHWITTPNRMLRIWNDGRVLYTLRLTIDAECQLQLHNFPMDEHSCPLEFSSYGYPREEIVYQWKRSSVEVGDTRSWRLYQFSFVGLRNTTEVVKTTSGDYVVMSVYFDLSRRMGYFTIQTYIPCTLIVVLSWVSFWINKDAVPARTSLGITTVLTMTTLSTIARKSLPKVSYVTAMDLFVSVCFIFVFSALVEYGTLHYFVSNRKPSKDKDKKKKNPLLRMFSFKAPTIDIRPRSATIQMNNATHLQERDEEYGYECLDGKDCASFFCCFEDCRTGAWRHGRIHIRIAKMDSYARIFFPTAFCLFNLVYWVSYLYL
T1 sequence (P28472 whole entry): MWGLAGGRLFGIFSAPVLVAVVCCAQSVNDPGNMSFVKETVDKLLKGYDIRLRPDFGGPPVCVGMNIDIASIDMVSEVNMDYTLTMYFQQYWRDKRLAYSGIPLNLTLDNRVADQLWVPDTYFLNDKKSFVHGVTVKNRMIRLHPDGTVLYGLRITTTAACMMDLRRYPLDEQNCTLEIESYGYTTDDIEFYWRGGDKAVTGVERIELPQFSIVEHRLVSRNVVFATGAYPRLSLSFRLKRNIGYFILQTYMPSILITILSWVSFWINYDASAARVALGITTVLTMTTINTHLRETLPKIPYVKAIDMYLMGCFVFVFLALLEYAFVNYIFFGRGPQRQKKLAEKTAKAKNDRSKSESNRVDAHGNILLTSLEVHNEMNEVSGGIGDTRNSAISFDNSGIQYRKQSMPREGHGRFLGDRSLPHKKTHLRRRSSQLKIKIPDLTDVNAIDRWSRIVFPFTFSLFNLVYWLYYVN
T1 sequence (P47869 whole entry): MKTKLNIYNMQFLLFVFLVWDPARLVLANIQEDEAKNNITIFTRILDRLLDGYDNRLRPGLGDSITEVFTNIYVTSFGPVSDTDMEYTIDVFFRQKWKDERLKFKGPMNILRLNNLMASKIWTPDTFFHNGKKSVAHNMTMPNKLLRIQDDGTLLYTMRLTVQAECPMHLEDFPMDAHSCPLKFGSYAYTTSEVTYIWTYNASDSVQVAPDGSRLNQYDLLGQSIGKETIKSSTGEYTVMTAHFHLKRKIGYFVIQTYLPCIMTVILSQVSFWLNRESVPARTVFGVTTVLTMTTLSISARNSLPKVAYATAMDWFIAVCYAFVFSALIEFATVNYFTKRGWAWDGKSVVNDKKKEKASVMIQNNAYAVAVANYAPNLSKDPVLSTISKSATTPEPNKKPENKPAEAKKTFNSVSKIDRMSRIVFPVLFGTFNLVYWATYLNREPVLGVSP
The data set is described as follows: Modulation of recombinant human GABA alpha2beta3gamma2 receptor expressed in HEK293 cells assessed as change in GABA-induced current at -80 mV holding potential preincubated for 3 mins followed by co-administration of GABA by electrophysiology method. Format: cell-based.

Data set [5] concerns the target T2, GABA-A receptor; alpha-2/beta-3/gamma-2 (Homo sapiens) (UniProt P18507+P28472+P47869). The data set is described as follows: Modulation of recombinant GABA alpha2beta3gamma2 receptor (unknown origin) expressed in Xenopus laevis oocytes assessed as change in GABA-induced EC(3 to 6) current at 100 nM by two-electrode voltage clamp assay. Format: cell-based. Summed up: (§2)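 Xenopus laevis oocytes expressing α1, α2, α3 or α5 β3γ2 GABAARs were recorded by two-electrode voltage clamp. Modulation of the GABA EC3-6 current (taken as 100%) was tested at 100 nM, 1 μM and 10 μM in the same cells. Values are mean ± SEM, n = 3–4.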

In data set [6] the target is T2, GABA-A receptor; alpha-2/beta-3/gamma-2 (Homo sapiens). In words: Modulation of recombinant GABA alpha2beta3gamma2 receptor (unknown origin) expressed in Xenopus laevis oocytes assessed as change in GABA-induced EC(3 to 6) current at 1 uM by two-electrode voltage clamp assay. Format: cell-based. The method in brief: as §2
Data set [7] deals with GABA-A receptor; alpha-1/beta-3/gamma-2 (Homo sapiens) (UniProt P14867+P18507+P28472). In words: Modulation of recombinant GABA alpha1beta3gamma2 receptor (unknown origin) expressed in Xenopus laevis oocytes assessed as change in GABA-induced EC(3 to 6) current at 10 uM by two-electrode voltage clamp assay. Format: cell-based. The method in brief:
as §2
In general terms: Two-electrode voltage clamp holds a large cell at a set potential and records current.

Data set [8] deals with Rattus norvegicus. The data set is described as follows: Anxiolytic like activity in water-deprived Sprague-Dawley rat assessed as increase in water drinking time during punished period at 20 mg/kg, po administered 30 mins prior to testing by Vogel conflict test relative to control. Format: functional. The method in brief:
as §1

Data set [9] concerns Rattus norvegicus. In words: Toxicity in water-deprived Sprague-Dawley rat assessed as effect on water drinking time during nonpunished period up to 60 mg/kg, po administered 30 mins prior to testing. Format: organism-based. To be noted: in vivo, 0.5 h.

Activity calls are given as the source filed them. The rule behind the calls is not given here.

By EC50 is commonly meant the concentration giving half of the maximal effect. Turning to `C#Cc1ccc2c(c1)C(c1ccccn1)=NCc1c(-c3cnco3)ncn1-2`, the outcome in data set [1] was inactive. In addition, the Activity in data set [2] was 220%; in data set [5] it was 100%; in data set [6], 201%; in [7], 232%; in [8], 330%; in [9] it was “Non-Toxic”. The same molecule returned a clearance in data set [3] of 21.7 mL/min/kg. Moreover, the EC50 in [4] turned out to be 118 nM.

Source of the values: ChEMBL document CHEMBL4041524, “Synthesis and Characterization of a Novel γ-Aminobutyric Acid Type A (GABAA) Receptor Ligand That Combines Outstanding Metabolic Stability, Pharmacokinetics, and Anxiolytic Efficacy” (J Med Chem, 2016).
